Activity calls are given as the source filed them. The rule behind the calls is not given here.
Organism: Rattus norvegicus
Experiment: Inhibition of testosterone-induced prostate weight increase in Sprague-Dawley rat by modified Hersherberger assay
Format: functional, Prostate gland
Conditions: not given
In short: (§1)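 Rats castrated at three weeks old, then dosed orally by gavage once daily for five days in 30% (w/v) hydroxypropyl-β-cyclodextrin, together with testosterone propionate 0.1 mg/day (about 1.3 mg/kg) s.c. in sesame oil. At necropsy, ventral prostate wet weight was measured. Values are body-weight-adjusted means of three or four animals.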

Q: For `CC(O)(CS(=O)(=O)c1ccc(F)cc1)C(=O)Nc1ccc(C#N)c(C(F)(F)F)c1` (stereo not given) [BICALUTAMIDE], which ID50 is on record?
A: 0.29 mg/day

Q: With `CC(O)(c1cc2cc(C#N)c(C(F)(F)F)cc2[nH]1)C(F)(F)F` (single isomer, unassigned; (-)) as the compound, how does the ID50 read?
A: 0.13 mg/day

Q: How did the ID50 turn out when `CC(C)(O)c1[nH]c2cc(C(F)(F)F)c(C#N)cc2c1Cl` was run?
A: >3 mg/day

Q: For `CC(C)(O)c1[nH]c2cc(C(F)(F)F)c(C#N)cc2c1Br`, which ID50 is on record?
A: 0.8 mg/day

Q: How did the ID50 turn out when `CC(C)(O)c1[nH]c2cc(C(F)(F)F)c(C#N)cc2c1I` was run?
A: 1.1 mg/day

Q: With `CC(O)(c1cc2cc(C#N)c(C(F)(F)F)cc2[nH]1)C(F)(F)F` (single isomer, unassigned; (+)) as the compound, how does the ID50 read?
A: 0.43 mg/day

Organism: Rattus norvegicus
Experiment: Reduction of testosterone-induced prostate weight increase in Sprague-Dawley rat by modified Hersherberger assay relative to control
Format: functional, Prostate gland
Parameters: concentration or dose not given beside the values
Conditions: not given
In short: as §1

Q: With `CC(C)(O)c1[nH]c2cc(C(F)(F)F)c([N+](=O)[O-])cc2c1Cl` as the compound, how does the Activity read?
A: 81%

Q: How did the Activity turn out when `CC(C)(O)c1[nH]c2cc(C(F)(F)F)c([N+](=O)[O-])cc2c1I` was run?
A: 59%

Q: How did the Activity turn out when `Cc1c(C(C)(C)O)[nH]c2cc(C(F)(F)F)c([N+](=O)[O-])cc12` was run?
A: 37%

Q: With `CC(O)(c1cc2cc(C#N)ccc2[nH]1)C(F)(F)F` (stereo not given) as the compound, how does the Activity read?
A: 55%

Q: For `CC(O)(c1cc2cc([N+](=O)[O-])c(C(F)(F)F)cc2[nH]1)C(F)(F)F` (stereo not given), which Activity is on record?
A: 78%

Q: Which Activity does the source give for `CSCC(C)(O)c1cc2cc([N+](=O)[O-])c(C(F)(F)F)cc2[nH]1` (stereo not given) here?
A: 66%

Q: For `Cn1c(C(C)(O)C(F)(F)F)cc2cc(C#N)c(C(F)(F)F)cc21` (stereo not given), which Activity is on record?
A: 90%

Q: How did the Activity turn out when `CC(O)(CS(=O)(=O)c1ccc(F)cc1)C(=O)Nc1ccc(C#N)c(C(F)(F)F)c1` (stereo not given) [BICALUTAMIDE] was run?
A: 75%

Q: With `CC(C)(O)c1[nH]c2cc(C(F)(F)F)c([N+](=O)[O-])cc2c1C#N` as the compound, how does the Activity read?
A: 56%

Q: How did the Activity turn out when `CC(C)(O)c1cc2cc([N+](=O)[O-])c(C(F)(F)F)cc2[nH]1` was run?
A: 32%

Q: How did the Activity turn out when `CC(O)(c1cc2cc(C#N)c(C(F)(F)F)cc2[nH]1)C(F)(F)F` (single isomer, unassigned; (-)) was run?
A: 80%

Q: How did the Activity turn out when `CC(O)(c1[nH]c2cc(C(F)(F)F)c(C#N)cc2c1Cl)C(F)(F)F` (stereo not given) was run?
A: 66%

Q: How did the Activity turn out when `Cc1c(C(C)(C)O)[nH]c2cc(C(F)(F)F)c(C#N)cc12` was run?
A: 55%

Q: With `CC(O)(CO)c1cc2cc([N+](=O)[O-])c(C(F)(F)F)cc2[nH]1` (stereo not given) as the compound, how does the Activity read?
A: 58%

Q: `CC(O)(CCl)c1cc2cc([N+](=O)[O-])c(C(F)(F)F)cc2[nH]1` (stereo not given) was tested. Which Activity did it give?
A: 38%

Q: `CC(C)(O)c1[nH]c2cc(C(F)(F)F)c(C#N)cc2c1I` was tested. Which Activity did it give?
A: 81%

Q: Which Activity does the source give for `CC(O)(c1[nH]c2cc(C(F)(F)F)c(C#N)cc2c1I)C(F)(F)F` (stereo not given) here?
A: 79%

Q: With `CC(O)(c1cc2cc(C#N)c(C(F)(F)F)cc2[nH]1)C(F)(F)F` (stereo in doubt; 6i) as the compound, how does the Activity read?
A: 82%

Q: How did the Activity turn out when `CC(C)(O)c1[nH]c2cc(C(F)(F)F)c([N+](=O)[O-])cc2c1Br` was run?
A: 71%

Q: How did the Activity turn out when `CC(O)(c1cc2cc(C#N)c(C(F)(F)F)cc2[nH]1)C(F)(F)F` (single isomer, unassigned; (+)) was run?
A: 76%

Q: With `CC(O)(c1cc2cc(Cl)c(C(F)(F)F)cc2[nH]1)C(F)(F)F` (stereo not given) as the compound, how does the Activity read?
A: 30%

Q: Which Activity does the source give for `CCC(C)(O)c1cc2cc([N+](=O)[O-])c(C(F)(F)F)cc2[nH]1` (stereo not given) here?
A: 63%

Same assay, conditions: Prostate gland

Q: With `CC(O)c1cc2cc([N+](=O)[O-])c(C(F)(F)F)cc2[nH]1` (stereo not given) as the compound, how does the Activity read?
A: inactive

Q: How did the Activity turn out when `C=Cc1c(C(C)(C)O)[nH]c2cc(C(F)(F)F)c([N+](=O)[O-])cc12` was run?
A: inactive

— ChEMBL document CHEMBL1146271, “The discovery of a potent orally efficacious indole androgen receptor antagonist through in vivo screening” (2007)
